Screening results deposited in PubChem BioAssay by The Scripps Research Institute Molecular Screening Center.
In the library only some 3.2% were active in any assay of this set; here they are far more common.
CHO parental Ca = counter-screen for OX1R antagonists: effect in parental CHO cells; parental CHO-K1, ATP-induced calcium, Fluo-8 fluorescence; inhibition, % at 5.6 µM; actives 0.63% (n = 330,000);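 active = inhibition above that plate's mean sample inhibition plus 3 SD, cut at about 26% in these data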;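 note: 0% = ATP-challenged DMSO wells and 100% = DMSO wells without ATP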
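Test system: parental CHO cells; detection: calcium-sensitive Fluo-8 fluorescence; evaluation: percent inhibition of calcium signal; also added: ATP as calcium-mobilizing challenge; repeats: one well per compound; control set: ATP-challenged DMSO wells low, unchallenged DMSO wells high; compound: single nominal dose of 5.6 µM per compound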
OX1R antag-1 = blocks the human orexin 1 receptor | CHO/OX1R cells, Fluo-8 calcium fluorescence, orexin A | AID 434989 | actives 0.43% (n = 330,000) | inhibition, % at 5 µM | O43613;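 active = inhibition above its plate's threshold, mean inhibition of all tested compounds on the plate plus 3 SD, cut at about 37% in these data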;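 note: 0% = orexin A challenge wells and 100% = SB-334867-A antagonist wells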
OX1R antag-2 = blocks the human orexin 1 receptor; actives 1.8% (n = 330,000); inhibition, % at 6.6 µM; AID 485270; OX1R-expressing cells, FRET antagonist read-out; O43613; in the data active = inhibition mostly above about 38%, no sharp cut-off; inactive = mostly below about 40%;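 note: 0% = agonist challenge alone and 100% = reference antagonist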
GPR7 antag = blocks human GPR7 receptor signaling; P48145; GPR7-expressing cells, fluorescence antagonist assay; inhibition, % at 4.4 µM; actives 1.1% (n = 290,000); in the data active = inhibition above about 16%, passing the limit was not always enough;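 note: cells stimulated with the agonist NPW; 0% = agonist with vehicle and 100% = vehicle without agonist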
TRPML3 ag = human mucolipin-3 channel agonism; HEK293 TRPML3-YFP, Fluo-8 calcium fluorescence; 100% = the carbachol control signal; activation, % at 3 µM; actives 0.29% (n = 220,000); AID 1448;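 active = activation above its plate's cutoff, the mean activation of the plate's test wells plus 3 SD, cut at about 12% in these data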;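 note: 0% = DMSO only wells and 100% = carbachol wells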
Target sequence (Q8TDD5 whole entry, looked up): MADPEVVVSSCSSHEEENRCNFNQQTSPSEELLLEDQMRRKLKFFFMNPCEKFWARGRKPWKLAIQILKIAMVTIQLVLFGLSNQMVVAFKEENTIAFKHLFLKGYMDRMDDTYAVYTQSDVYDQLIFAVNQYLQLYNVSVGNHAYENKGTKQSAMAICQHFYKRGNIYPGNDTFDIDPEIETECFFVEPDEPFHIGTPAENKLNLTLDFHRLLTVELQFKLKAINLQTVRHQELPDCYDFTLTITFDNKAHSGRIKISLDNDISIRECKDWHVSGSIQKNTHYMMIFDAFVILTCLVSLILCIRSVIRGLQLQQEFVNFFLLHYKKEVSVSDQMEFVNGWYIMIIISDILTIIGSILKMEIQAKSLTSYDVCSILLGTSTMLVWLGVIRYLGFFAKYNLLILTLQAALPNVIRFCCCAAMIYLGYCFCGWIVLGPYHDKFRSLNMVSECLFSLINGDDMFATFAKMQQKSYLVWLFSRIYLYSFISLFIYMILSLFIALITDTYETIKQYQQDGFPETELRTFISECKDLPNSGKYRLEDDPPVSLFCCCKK
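Material: TRPML3-YFP stable HEK293 cells | Dosing: One concentration, 3 µM nominal, 0.3% DMSO | Timing: 125 s total fluorescence read per well | Technique: Fluo-8 calcium dye fluorescence, ex 470-495, em 515-575 nm | Measure: Percent activation from peak-to-basal fluorescence ratio, scaled between DMSO and carbachol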
TRPN1 ag = zebrafish TRPN1 (NompC) channel agonism; HEK293 zebrafish TRPN1-YFP, Fluo-8 calcium fluorescence; 100% = response to 87 µM carbachol; AID 1424; activation, % at 3 µM; actives 0.18% (n = 220,000);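 active = activation above its plate's cutoff, the mean activation of test wells on that plate plus 3 SD, cut at about 19% in these data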;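 note: 0% = DMSO alone and 100% = 87 µM carbachol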
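Material – zebrafish TRPN1-YFP in HEK293 cells · Doses – 3 µM single point · Schedule – dye 1 h 37 °C plus 30 min RT · Signal – Fluo-8 calcium fluorescence, excitation 470-495 nm, emission 515-575 nm · Read-out – % activation versus carbachol response · Control set – carbachol high, DMSO low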
GPR7 antag conf = human GPR7 antagonism, confirmation assay; shares compounds with GPR7 antag; GPR7-expressing cells, calcium fluorescence antagonist mode; inhibition, % at 4.4 µM; actives 52% (n = 2,400); AID 1952; in the data active = inhibition above about 24%;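 note: stimulated with the GPR7 agonist NPW; 0% = agonist plus vehicle and 100% = vehicle alone without agonist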
MCHR1 antag = counter-screen for GPR7 antagonists: antagonists of human MCHR1; MCHR1-expressing cells, fluorescence antagonist assay; inhibition, % at 4.4 µM; shares compounds with GPR7 antag; AID 2148; actives 62% (n = 2,400); in the data active = inhibition above about 22%;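 note: 0% = vehicle with agonist and 100% = vehicle without agonist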
The depositor's hits bear a star; · = not tested or not shown.

SMILES | CHO parental Ca | OX1R antag-1 | OX1R antag-2 | GPR7 antag | TRPML3 ag | TRPN1 ag | GPR7 antag conf | MCHR1 antag
COc1ccccc1N1CCN(C(c2ccc(F)cc2)c2nnnn2C(C)C)CC1 (stereo unspecified) | · | · | · | 43* | 0 | 0 | 22 | 12
CCc1ccc(CN2CCC(n3nccc3NC(=O)c3ccccc3C)CC2)cc1 | -15 | -38 | 28 | 27* | · | · | 10 | 26*
CC(C)CCNC(=O)C(c1ccco1)N(Cc1cccs1)C(=O)Cn1nnc2ccccc21 (stereo unspecified) | · | · | · | 33* | -1 | -1 | 11 | 10
CCOc1ccc(-c2nnc(N)s2)cc1 | -6 | -11 | 10 | 29* | -1 | -2 | -4 | -4
CN1N=C(C(=O)N2CCc3c([nH]c4ccccc34)C2c2ccccc2Cl)CCC1=O (stereo unspecified) | -4 | -16 | 19 | 4 | 1 | 1 | · | ·
Nc1nnnn1CC(=O)OCc1cccc(Br)c1 | -2 | -9 | 14 | 27* | 0 | 0 | -3 | 1
CN(Cc1ccc(F)cc1)Cc1nc(-c2cnccn2)no1 | -18 | -11 | 16 | 8 | 0 | 1 | · | ·
O=C(NC(=S)N1CCN(c2ccccc2)CC1)c1ccc(S(=O)(=O)N2CCOCC2)cc1 | -9 | -10 | 24 | -4 | 0 | 0 | · | ·
Cc1ccc(-c2cc(C(=O)N/N=C/c3c[nH]c4ccccc34)[nH]n2)cc1 | · | · | · | 34* | 0 | 0 | 18 | 35*
COc1ccc(CN(CCC(c2ccccc2)C2CCOC(C)(C)C2)C(C)=O)cc1 (stereo unspecified) | -19 | -20 | 10 | 24* | -1 | -1 | 5 | 26*
CCOC(=O)Cc1[nH]nc2c1C(c1ccsc1)C(C#N)=C(N)O2 (stereo unspecified) | 6 | -17 | 10 | -7 | 1 | 0 | · | ·
O=C(COc1ccccc1)OCC(=O)c1ccc(S(=O)(=O)N2CCCCC2)cc1 | -8 | -2 | 0 | · | · | · | · | ·
O=[N+]([O-])c1ccc(N2CCN(Cc3cccc([N+](=O)[O-])c3)CC2)cc1 | 8 | 0 | 24 | 37* | · | · | 56* | 63*
Cc1cc(OCC(=O)Nc2ccncc2)cc(C)c1Cl | 44* | 53* | -3 | 29* | · | · | 36* | 60*
CC1CCN(C(c2ccc(N(C)C)cc2)c2nnnn2Cc2ccc(F)cc2)CC1 (stereo unspecified) | -29 | -29 | 20 | -1 | 0 | 2 | · | ·
Cc1cccc(C(=O)OCC(=O)NC(=O)c2ccccc2)c1O | -6 | -16 | 15 | · | · | · | · | ·
COc1ccc(Br)cc1/C=N/NC(=O)c1cc(OC)c(OC)c(OC)c1 | -10 | 3 | 3 | 6 | 0 | 1 | · | ·
CCN(CC(=O)Nc1cccc(C#N)c1)CC(=O)Nc1cccc(OC)c1 | -20 | -18 | 21 | 27* | -1 | 1 | 30* | 17
CN(Cc1ccccc1)C(=O)c1cc2ccccc2o1 | -10 | 6 | 10 | 1 | -1 | -1 | · | ·
COc1cc2c(ccc3cc(OC)c(OC)c(O)c32)cc1O | -7 | 6 | 12 | · | · | · | · | ·
COCc1ccc(CN2CCC(C(=O)Nc3cccc(-c4cccc(Cl)c4)c3)CC2)o1 | 61* | 74* | 12 | 27* | · | · | 41* | 82*
Nc1ccc(C(=O)O)c(O)c1 | 2 | 3 | 20 | -4 | 1 | -1 | · | ·
CC(=O)c1sc(NC(=O)c2cc3c(C)nn(-c4ccccc4)c3s2)nc1C | 7 | -4 | 12 | 2 | 1 | -1 | · | ·
Cc1ccc(C(=O)Nc2ccc(S(=O)(=O)Nc3cnc4ccccc4n3)cc2)cc1 | -10 | -11 | 16 | -13 | · | · | · | ·
